Data reported in PMC7860060 (ACS Omega, 2021).
“Also recorded” adds a separate entry of the source. Where no end group is shown, it is not given here.

Columns and labels:
[1] = Water solubility of peptides; type: physicochemical; details: peptide excluded from synthesis for ITC; 'would be' marginally soluble
[2] = target: native HSA (Homo sapiens, UniProt P02768); assay: ITC titration of peptide into native HSA; type: binding; details: 0.1 M sodium phosphate pH 7.4, 25 °C
[3] = target: carbamylated HSA (cHSA-3) (Homo sapiens, UniProt P02768); assay: ITC titration of peptide into cHSA-3; type: binding; details: pH 7.4
[4] = system: native Fgn (fibrinogen); assay: ITC titration of peptide into native Fgn; type: binding, bovine; details: peptide 0.21 mM into Fgn 4 μM, 0.1 M sodium phosphate pH 7.4, 25 °C
Outline: (§1)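 Bovine plasma fibrinogen was used either native or carbamylated by stirring 0.008 mM protein with 0.1 M sodium cyanate in 0.1 M phosphate pH 7.4 at room temperature for 2 days. Cell held 4 μM protein; peptide titrant was 0.21 mM; both were in 0.1 M sodium phosphate pH 7.4. 50 injections 200 s apart, 150 rpm, 25 °C. Dilution heat subtracted, independent-model fit, repeated at least twice.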

[5] = target: anti-Hcit (anti-carbamylation (homocitrulline) polyclonal antibody); assay: ITC titration of peptide into anti-Hcit; type: binding, rabbits; details: peptide into solution containing only anti-Hcit, 25 °C, 0.01 M PBS pH 7.4 containing 50% glycerol and 0.02% NaN3 (control test)
[6] = target: carbamylated HSA (cHSA-2) (Homo sapiens, UniProt P02768); assay: ITC titration of peptide into cHSA-2; type: binding
[7] = target: carbamylated HSA (cHSA-1) (Homo sapiens, UniProt P02768); assay: ITC titration of peptide into cHSA-1; type: binding; details: pH 7.4
[8] = target: cHSA (Homo sapiens, UniProt P02768); assay: ITC titration of peptide into cHSA of different levels of carbamylation; type: binding
Sequence of cHSA (P02768 25-609): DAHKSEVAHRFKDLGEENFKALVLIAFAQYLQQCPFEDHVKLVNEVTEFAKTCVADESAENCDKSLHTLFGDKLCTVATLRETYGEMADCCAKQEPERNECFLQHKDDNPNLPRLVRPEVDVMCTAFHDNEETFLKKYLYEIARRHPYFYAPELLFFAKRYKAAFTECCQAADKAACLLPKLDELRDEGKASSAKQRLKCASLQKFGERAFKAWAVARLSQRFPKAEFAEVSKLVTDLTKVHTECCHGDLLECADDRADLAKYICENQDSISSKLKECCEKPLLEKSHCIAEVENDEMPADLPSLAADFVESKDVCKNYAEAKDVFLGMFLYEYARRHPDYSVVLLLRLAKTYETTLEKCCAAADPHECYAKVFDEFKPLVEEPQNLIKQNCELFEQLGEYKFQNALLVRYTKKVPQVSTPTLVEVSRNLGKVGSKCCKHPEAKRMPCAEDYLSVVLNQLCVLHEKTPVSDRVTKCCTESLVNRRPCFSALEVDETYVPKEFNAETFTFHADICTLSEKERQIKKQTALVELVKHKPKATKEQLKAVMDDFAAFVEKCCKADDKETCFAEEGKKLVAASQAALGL

[9] = target: T1, carbamylated fibrinogen (cFgn) (Bos taurus, UniProt P02672+P02676+P12799, DEL436-444); assay: ITC titration of peptide into cFgn; type: binding, bovine
T1 sequence (P02672 20-615): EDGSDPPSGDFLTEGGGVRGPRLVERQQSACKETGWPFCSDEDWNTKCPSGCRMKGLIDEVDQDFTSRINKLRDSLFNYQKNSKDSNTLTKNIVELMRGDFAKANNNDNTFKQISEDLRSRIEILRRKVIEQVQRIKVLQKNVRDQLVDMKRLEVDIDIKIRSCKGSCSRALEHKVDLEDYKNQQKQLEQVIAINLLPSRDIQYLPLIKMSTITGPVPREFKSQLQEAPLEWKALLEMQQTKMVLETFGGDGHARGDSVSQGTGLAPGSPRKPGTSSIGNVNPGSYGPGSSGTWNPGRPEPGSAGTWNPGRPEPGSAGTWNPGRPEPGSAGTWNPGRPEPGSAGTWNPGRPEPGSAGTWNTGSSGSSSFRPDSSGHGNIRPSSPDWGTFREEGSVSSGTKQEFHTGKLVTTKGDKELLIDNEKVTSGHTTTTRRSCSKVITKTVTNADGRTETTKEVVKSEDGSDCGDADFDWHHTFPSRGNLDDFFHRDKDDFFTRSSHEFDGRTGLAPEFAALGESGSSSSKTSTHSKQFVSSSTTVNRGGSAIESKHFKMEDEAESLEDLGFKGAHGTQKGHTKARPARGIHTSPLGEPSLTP
T1 sequence (P02676 1-468): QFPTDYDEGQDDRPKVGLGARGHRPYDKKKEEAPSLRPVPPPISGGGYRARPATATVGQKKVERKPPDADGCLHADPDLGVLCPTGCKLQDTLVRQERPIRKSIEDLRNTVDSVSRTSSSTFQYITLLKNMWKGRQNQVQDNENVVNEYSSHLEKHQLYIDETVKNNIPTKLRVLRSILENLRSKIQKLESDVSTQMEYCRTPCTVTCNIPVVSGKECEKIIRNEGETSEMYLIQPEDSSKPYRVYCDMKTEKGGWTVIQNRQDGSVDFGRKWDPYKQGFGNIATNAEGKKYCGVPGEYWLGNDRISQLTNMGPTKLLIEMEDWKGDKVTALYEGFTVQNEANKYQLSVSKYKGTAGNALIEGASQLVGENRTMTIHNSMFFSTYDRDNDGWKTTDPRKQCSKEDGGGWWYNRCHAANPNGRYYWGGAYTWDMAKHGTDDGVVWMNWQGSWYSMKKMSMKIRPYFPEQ
T1 sequence (P12799 25-435 limits assumed): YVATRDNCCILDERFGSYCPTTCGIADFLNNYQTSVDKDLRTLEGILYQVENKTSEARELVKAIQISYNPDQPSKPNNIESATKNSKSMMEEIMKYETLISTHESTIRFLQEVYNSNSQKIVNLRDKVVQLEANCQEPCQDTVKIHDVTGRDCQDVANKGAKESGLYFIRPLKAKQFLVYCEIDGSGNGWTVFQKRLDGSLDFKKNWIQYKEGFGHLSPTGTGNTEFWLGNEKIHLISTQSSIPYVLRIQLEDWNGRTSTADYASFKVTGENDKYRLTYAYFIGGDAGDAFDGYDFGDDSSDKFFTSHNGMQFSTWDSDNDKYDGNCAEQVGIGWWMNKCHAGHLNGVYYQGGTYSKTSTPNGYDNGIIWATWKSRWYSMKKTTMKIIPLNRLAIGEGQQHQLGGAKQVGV
Outline: as §1

[10] = target: Carbamylated human serum albumin, Hcit% 2.7 (cHSA-2) (human) (UniProt P02768); assay: ITC
[11] = target: Anti-carbamylation (homocitrulline) polyclonal antibody (anti-Hcit) (rabbit); assay: ITC
[12] = target: Albumin from human serum (native HSA) (human, UniProt P02768 25-609); assay: ITC
Sequence of Albumin from human serum (native HSA) (P02768 25-609): as the sequence (P02768 25-609) above

Sequence of native HSA (P02768 25-609): as the sequence (P02768 25-609) above

WPARTSAPFTNS [cH2-p3]
aqueous solubility (expected) [1]: marginally soluble

TPTIAIAQYNKW [cH2-p5]
aqueous solubility (expected) [1]: marginally soluble

GSAARTISPSLL [cH2-p1]
binding to HSA in words (ITC) [2]: too weak to produce an obvious titration curve | Kd [3]: 99 µM | binding to native Fgn (ITC) [4]: not binding to native Fgn at all | Kd [5]: 1000 µM | Kd to cHSA relative to Kd to native HSA ([6]; ITC, comparison with native HSA): almost 1 order of magnitude lower than its Kd to native HSA | binding affinity for cHSA versus HSA (ITC and ELISA) ([6]; both ITC and ELISA results): consistently higher binding affinity for cHSA than HSA | Kd ([6]; pH 7.4): 97 µM | Kd [7]: 120 µM | Kd [8]: ~100 µM | binding thermodynamics (sign of heat), HSA/cHSA ([8]; ITC titration peaks, HSA/cHSA, pH 7.4, 25 °C): exothermic | influence of extent of carbamylation on binding affinity ([8]; ITC, cHSA-1, cHSA-2, cHSA-3): difference in surface charge did not seem to affect the binding affinity; also recorded: not found to be influenced by the extent of carbamylation | Kd [9]: 84 µM | binding thermodynamics (sign of heat), cFgn ([9]; ITC titration peaks, pH 7.4, 25 °C): endothermic | binding to carbamylated versus native fibrinogen (ITC) ([9]; cFgn versus native Fgn): binding specificity to carbamylated fibrinogen (cFgn); also recorded: found to bind cFgn over the native protein

TLGLRPVPVATT [cH2-p6 peptide (synthetic)]
Kd [10]: 200 µM

AHPHSDKLVPPR [cH2-p4 peptide (synthetic)]
Kd [10]: 130 µM

GSAARTISPSLL [cH2-p1 peptide (synthetic)]
Kd [11]: 1000 µM | Kd [12]: 1000 µM
